SMILES strings stand for the structures. Calls of active or inactive are those of the source. The calls are words filed in the database; no cut-off is given here.

Assay [1] concerns the target T1, G-protein coupled receptor 35 (Homo sapiens, UniProt Q9HC97). Nature of the assay: Agonist activity at human GPR35 receptor expressed in HT-29 cells assessed as dynamic mass redistribution response by DMR assay. Type of assay: functional, cell-based.
In assay [2] the target is T1, G-protein coupled receptor 35. Nature of the assay: Agonist activity at human GPR35 receptor expressed in HT-29 cells assessed as desensitization of zaprinast-induced DMR response preincubated for 1 hr followed by zaprinast stimulation by DMR desensitization assay. Type of assay: functional, cell-based.
For assay [3] the target is unchanged. Nature of the assay: Agonist activity at human GPR35 receptor expressed in HT-29 cells assessed as reduction in dynamic mass redistribution response in presence of GPR35 antagonist ML-145 by DMR assay. Type of assay: functional, cell-based.
Assay [4] shares this target. Nature of the assay: Agonist activity at human GPR35 receptor expressed in CHO-K1 cells assessed as dynamic mass redistribution response by DMR assay. Type of assay: functional, cell-based.
For assay [5] the target is unchanged. Nature of the assay: Agonist activity at human GPR35 receptor expressed in CHO-K1 cells assessed as desensitization of zaprinast-induced DMR response preincubated for 1 hr followed by zaprinast stimulation by DMR desensitization assay. Type of assay: functional, cell-based.
Assay [6] deals with Muscarinic acetylcholine receptor M3 (Homo sapiens) (UniProt P20309). Nature of the assay: Agonist activity at muscarinic M3 receptor (unknown origin) at 1 uM. Type of assay: functional. The method, boiled down:
(§1)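 Each receptor was expressed separately in its own cell line, and compounds were added at 1 μM. Cells were seeded on biosensor plates and grown overnight to a confluent monolayer. They were then washed, kept in Hank's balanced salt solution, and equilibrated 1 h in the reader. After a 2 min baseline, the label-free dynamic mass redistribution (DMR) response was recorded immediately after compound addition.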

In assay [7] the target is D(2) dopamine receptor (Homo sapiens) (UniProt P14416). Nature of the assay: Agonist activity at dopamine D2 receptor (unknown origin) at 1 uM. The format is functional. The method, boiled down: as §1
The target of assay [8] is Mu-type opioid receptor (Homo sapiens) (UniProt P35372). Nature of the assay: Agonist activity at mu-opioid receptor (unknown origin) at 1 uM. The format is functional. The method, boiled down:
as §1

For assay [9], the target named is T2, Free fatty acid receptor 4 (Homo sapiens) (UniProt Q5NUL3).
T2 sequence (whole entry): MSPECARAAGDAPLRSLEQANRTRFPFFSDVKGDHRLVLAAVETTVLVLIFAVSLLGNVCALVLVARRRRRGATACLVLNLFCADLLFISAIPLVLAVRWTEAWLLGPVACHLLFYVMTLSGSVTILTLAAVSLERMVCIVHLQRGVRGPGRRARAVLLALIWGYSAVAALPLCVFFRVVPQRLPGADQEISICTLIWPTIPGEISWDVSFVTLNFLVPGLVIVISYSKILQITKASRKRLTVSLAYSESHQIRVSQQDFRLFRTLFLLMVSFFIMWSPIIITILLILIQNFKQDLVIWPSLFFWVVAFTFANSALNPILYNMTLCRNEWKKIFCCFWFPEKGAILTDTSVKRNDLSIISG
Nature of the assay: Agonist activity at FFA4 receptor (unknown origin) at 1 uM. Type of assay: functional. The procedure, abridged:
as §1

The target of assay [10] is Histamine H1 receptor (Homo sapiens) (UniProt P35367). Nature of the assay: Agonist activity at histamine H1 receptor receptor (unknown origin) at 1 uM.
The target in assay [11] is T1, G-protein coupled receptor 35. Nature of the assay: Agonist activity at human GPR35 receptor expressed in HEK293T cells co-expressing beta-arrestin2 assessed as induction of beta-arrestin2 recruitment by BRET assay. Type of assay: functional, cell-based.

Chain of Mu-type opioid receptor (Homo sapiens) (P35372 whole entry): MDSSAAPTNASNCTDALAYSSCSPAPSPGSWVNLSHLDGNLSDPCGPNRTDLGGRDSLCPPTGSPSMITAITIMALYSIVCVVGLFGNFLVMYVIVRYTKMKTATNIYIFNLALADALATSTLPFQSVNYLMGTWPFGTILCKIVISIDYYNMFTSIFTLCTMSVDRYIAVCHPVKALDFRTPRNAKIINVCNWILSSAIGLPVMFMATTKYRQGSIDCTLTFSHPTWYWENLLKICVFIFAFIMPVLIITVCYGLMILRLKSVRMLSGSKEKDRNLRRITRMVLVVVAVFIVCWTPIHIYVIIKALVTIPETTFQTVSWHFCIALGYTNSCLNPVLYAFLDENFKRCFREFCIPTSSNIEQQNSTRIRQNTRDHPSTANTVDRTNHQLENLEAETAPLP
Chain of Histamine H1 receptor (Homo sapiens) (P35367 whole entry, looked up): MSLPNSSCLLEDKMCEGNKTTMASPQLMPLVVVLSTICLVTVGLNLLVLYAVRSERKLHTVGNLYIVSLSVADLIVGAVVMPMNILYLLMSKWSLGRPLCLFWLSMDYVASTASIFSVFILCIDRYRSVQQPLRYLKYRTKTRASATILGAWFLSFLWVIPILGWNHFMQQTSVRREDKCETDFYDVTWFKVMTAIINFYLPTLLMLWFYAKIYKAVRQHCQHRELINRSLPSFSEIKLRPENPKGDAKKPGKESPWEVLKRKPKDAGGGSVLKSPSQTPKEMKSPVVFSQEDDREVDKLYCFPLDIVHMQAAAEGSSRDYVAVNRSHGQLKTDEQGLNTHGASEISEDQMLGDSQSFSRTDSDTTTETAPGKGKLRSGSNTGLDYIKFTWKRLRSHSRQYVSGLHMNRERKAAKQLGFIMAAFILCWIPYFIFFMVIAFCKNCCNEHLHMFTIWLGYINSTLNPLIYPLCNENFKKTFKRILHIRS
Chain of Muscarinic acetylcholine receptor M3 (Homo sapiens) (P20309 whole entry, looked up): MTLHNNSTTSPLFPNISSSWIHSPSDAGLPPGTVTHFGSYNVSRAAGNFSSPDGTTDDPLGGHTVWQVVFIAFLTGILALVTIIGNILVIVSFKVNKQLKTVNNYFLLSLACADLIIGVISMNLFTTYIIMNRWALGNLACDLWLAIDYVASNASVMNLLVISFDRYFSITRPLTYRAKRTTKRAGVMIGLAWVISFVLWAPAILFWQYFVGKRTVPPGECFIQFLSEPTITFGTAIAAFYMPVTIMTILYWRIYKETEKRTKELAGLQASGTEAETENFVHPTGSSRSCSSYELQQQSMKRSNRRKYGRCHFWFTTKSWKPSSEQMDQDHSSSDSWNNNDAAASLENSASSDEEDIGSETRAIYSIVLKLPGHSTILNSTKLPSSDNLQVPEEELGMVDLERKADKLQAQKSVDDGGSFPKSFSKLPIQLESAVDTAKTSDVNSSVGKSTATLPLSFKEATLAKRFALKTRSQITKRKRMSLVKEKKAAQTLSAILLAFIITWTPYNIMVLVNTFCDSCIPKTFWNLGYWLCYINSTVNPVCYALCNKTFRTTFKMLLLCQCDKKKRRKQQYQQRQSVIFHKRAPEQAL
Chain of D(2) dopamine receptor (Homo sapiens) (P14416 whole entry): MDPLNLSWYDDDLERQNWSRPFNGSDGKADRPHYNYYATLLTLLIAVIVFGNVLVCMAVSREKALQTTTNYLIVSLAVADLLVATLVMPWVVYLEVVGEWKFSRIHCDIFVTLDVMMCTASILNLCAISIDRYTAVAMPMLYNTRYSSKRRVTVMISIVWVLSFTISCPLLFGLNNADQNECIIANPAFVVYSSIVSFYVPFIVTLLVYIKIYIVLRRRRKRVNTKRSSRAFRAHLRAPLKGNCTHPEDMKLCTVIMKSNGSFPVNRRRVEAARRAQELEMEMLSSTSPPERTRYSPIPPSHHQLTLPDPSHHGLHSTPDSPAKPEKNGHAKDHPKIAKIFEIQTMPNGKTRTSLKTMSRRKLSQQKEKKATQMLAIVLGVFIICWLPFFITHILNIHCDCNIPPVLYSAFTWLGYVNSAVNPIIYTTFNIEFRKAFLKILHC
T1 sequence (Q9HC97 whole entry): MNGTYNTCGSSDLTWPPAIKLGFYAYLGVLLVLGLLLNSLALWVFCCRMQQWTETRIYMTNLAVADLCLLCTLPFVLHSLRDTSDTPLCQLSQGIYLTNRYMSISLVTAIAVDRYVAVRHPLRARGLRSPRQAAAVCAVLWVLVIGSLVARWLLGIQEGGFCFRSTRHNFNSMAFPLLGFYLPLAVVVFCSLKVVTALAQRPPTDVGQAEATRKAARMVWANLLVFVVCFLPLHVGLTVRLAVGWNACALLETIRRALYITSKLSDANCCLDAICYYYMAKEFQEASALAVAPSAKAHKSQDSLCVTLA

For `O=C(O)c1cc(C(=O)O)c2c(n1)C(=O)C(=O)c1cc(C(=O)O)[nH]c1-2` [PYRROLOQUINOLINE QUINONE], the EC50 in assay [1] stood at 0.071 µM. Also, the values for the IC50 in assay [2] and in assay [3] were 0.03 µM and 0.582 µM, respectively.

With `O=C(O)c1cc2c(oc1=O)c(Br)cc1cc(-c3nnn[nH]3)c(=O)oc12`, the EC50 was 0.018 µM in [1] and 0.0259 µM in assay [4]. For the same compound, the IC50 in [2] worked out at 0.018 µM; in [3], 0.83 µM; in [5], 0.0159 µM. Also, the outcome in [6], in [7], in [8], in assay [9] and in assay [10] was inactive.

In the case of `COc1cc(C(=O)O)nc2c(C)c3nc(C(=O)O)cc(OC)c3cc12`, the EC50 is 0.1 µM in assay [1] and 0.00813 µM in assay [4]. Also, the figures for the IC50 in assay [2], in [3] and in [5] were 0.065 µM, 0.282 µM and 0.00611 µM, respectively. For the same compound, the result in assay [6], in [7], in assay [8], in [9] and in assay [10] was inactive.

Regarding `O=C(O)c1cc2cc(Br)c(O)cc2oc1=O`, the IC50 in assay [3] is 0.13 µM.

In the case of `CCCOc1ccccc1-c1nc2[nH]nnc2c(=O)[nH]1`, the result in assay [7], in assay [8] and in assay [9] was inactive.

Regarding `COc1cccc(-c2cc3cc(C(=O)O)c(=O)oc3c3cc(C(=O)O)c(=O)oc23)c1`, the EC50 in assay [1] was found to be 0.015 µM. Besides, the IC50 in assay [2] was 0.003 µM; in [3] it was 0.17 µM.

Turning to `COc1cccc(-c2cc3cc(C(=O)O)c(=O)oc3cc2O)c1`, the EC50 in [1] stood at 1.6 µM. Further, the results for the IC50 in assay [2] and in [3] were 1.38 µM and 2.26 µM, respectively.

For `Cc1c2[nH]c(C(=O)O)cc(=O)c2cc2c(=O)cc(C(=O)O)[nH]c12`, the results for the EC50 in assay [1] and in assay [4] were 0.008 µM and 0.00108 µM, respectively. For the same compound, the IC50 is 0.002 µM in [2], 0.789 µM in assay [3] and 0.00074 µM in [5]. The outcome in [6], in assay [7], in assay [8], in assay [9] and in [10] was inactive.

As to `COc1ccccc1-c1cc2cc(C(=O)O)c(=O)oc2cc1O`, in [1], the EC50 turned out to be 23.9 µM. Besides, the IC50 stood at 17.6 µM in assay [2] and 0.12 µM in assay [3].

In the case of `COc1ccc(-c2cc3cc(C(=O)O)c(=O)oc3c3cc(C(=O)O)c(=O)oc23)cc1`, the EC50 is 0.02 µM in assay [1] and 0.00693 µM in [4]. Further, the figures for the IC50 in [2], in assay [3] and in [5] were 0.007 µM, 0.47 µM and 0.00245 µM, respectively. Further, the result in assay [6], in assay [7], in [8], in assay [9] and in assay [10] was inactive.

`CCCCc1cc2c(=O)cc(C(=O)O)[nH]c2c2c(=O)cc(C(=O)O)[nH]c12` [BUFROLIN]: in [11], the EC50 worked out at 0.013 µM.

Turning to `Cc1c2oc(=O)c(C(=O)O)cc2cc2cc(C(=O)O)c(=O)oc12`, in assay [1], the EC50 was determined as 0.14 µM. Also, the IC50 in [2] was 0.042 µM; in assay [3] it was 0.35 µM.

For `O=C(O)c1cc2cc(-c3cccs3)c(O)cc2oc1=O`, the EC50 in assay [1] was determined as 2.88 µM. For the same compound, the results for the IC50 in assay [2] and in [3] were 1.45 µM and 0.16 µM, respectively.

As to `Cc1c2nc(C(=O)O)cc(Cl)c2cc2c(Cl)cc(C(=O)O)nc12`, the EC50 is 0.054 µM in [1] and 0.00508 µM in [4]. Also, the IC50 stood at 0.015 µM in assay [2], 2.53 µM in [3] and 0.00352 µM in assay [5]. For the same compound, the result in assay [6], in assay [7], in assay [8], in [9] and in [10] was inactive.

As to `O=C(O)c1cc2c(oc1=O)c(-c1ccc(F)cc1)cc1cc(C(=O)O)c(=O)oc12`, the EC50 in assay [1] worked out at 0.033 µM. For the same compound, the IC50 in [3] was determined as 1.03 µM.

These data come from ChEMBL document CHEMBL4834401, “Structure-Activity Relationship Studies of Coumarin-like Diacid Derivatives as Human G Protein-Coupled Receptor-35 (hGPR35) Agonists and a Consequent New Design Principle” (J Med Chem, 2021).
